Laboratory results reported in ChEMBL document CHEMBL1147738, “Potent and selective mitogen-activated protein kinase kinase (MEK) 1,2 inhibitors. 1. 4-(4-bromo-2-fluorophenylamino)-1- methylpyridin-2(1H)-ones” (J Med Chem, 2006).

What was measured:
Malme-3M [1] = test: Inhibition of cellular viability of Malme-3M cells; type: functional, Homo sapiens
[2] = molecular target: Tyrosine-protein kinase Lck (Homo sapiens) (UniProt P06239); test: Inhibition of LCK at 10 uM
Method in brief: (§1)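 Kinase panel run at Upstate (Dundee). Each compound was tested at 10 µM against each enzyme and reported as % inhibition.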

[3] = Half life in rat at 10 mg/kg, po; type: ADME, organism-based; set-up: dose 10 mg/kg, route oral; settings: Sprague-Dawley, in vivo
Method in brief: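 Male Sprague Dawley rats (6-10 weeks) were given 10 mg/kg by oral gavage (2 mg/mL in 1% CMC/0.5% Tween 80, 5 mL/kg). Tail-vein EDTA blood was drawn at 15 and 30 min and 1, 2, 4, 8, 12, 24, 48, 72 h. Plasma was quantified by LC/MS/MS after methanol precipitation. Parameters came from non-compartmental analysis.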

Rattus norvegicus = test: AUC in rat at 1 mg/kg, iv; type: ADME, organism-based, Sprague-Dawley, Plasma; set-up: dose 1 mg/kg, route intravenous; settings: in vivo
Method in brief: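 Male Sprague Dawley rats (6-10 weeks), fed ad lib, dosed IV at 1 mg/kg (1 mg/mL in 10% DMSO/90% normal saline, 1 mL/kg). Tail-vein EDTA blood sampled 1, 5, 15, 30 min and 1, 2, 4, 8, 12, 24 h. Plasma analysed by LC/MS/MS after methanol protein precipitation, range 9 ng/mL to 20 µg/mL. Parameters derived by non-compartmental analysis.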

[4] = molecular target: Ribosomal protein S6 kinase alpha-5 (Homo sapiens) (UniProt O75582); test: Inhibition of MSK1 at 10 uM; method in brief: as §1
HT-29 = test: Inhibition of ERK phosphorylation in HT29 tumor bearing NCr-nu/nu mice after 4 hrs at 10 mg/kg, po; type: functional; settings: Mus musculus, HT-29, 4 h
[5] = molecular target: T1, Serine/threonine-protein kinase Chk1 (Homo sapiens) (UniProt O14757); test: Inhibition of CHK1 at 10 uM; method in brief: as §1
T1 sequence (whole entry): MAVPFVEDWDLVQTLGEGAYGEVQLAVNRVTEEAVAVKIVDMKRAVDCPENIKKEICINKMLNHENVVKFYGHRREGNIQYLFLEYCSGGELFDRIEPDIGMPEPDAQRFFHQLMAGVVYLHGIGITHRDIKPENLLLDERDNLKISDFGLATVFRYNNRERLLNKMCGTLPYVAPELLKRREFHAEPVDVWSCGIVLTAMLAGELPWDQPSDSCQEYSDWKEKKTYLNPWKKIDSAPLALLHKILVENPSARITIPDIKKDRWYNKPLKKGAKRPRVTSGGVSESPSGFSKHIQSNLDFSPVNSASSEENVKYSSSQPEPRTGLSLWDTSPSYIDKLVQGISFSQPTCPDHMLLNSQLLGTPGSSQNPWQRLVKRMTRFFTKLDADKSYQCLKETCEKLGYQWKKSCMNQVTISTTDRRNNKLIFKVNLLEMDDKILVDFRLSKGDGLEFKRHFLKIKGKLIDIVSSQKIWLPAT

[6] = Clearance in rat; type: ADME, organism-based; settings: Sprague-Dawley, in vivo
Method in brief: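 Male Sprague Dawley rats (6-10 weeks) received IV 1 mg/kg (10% DMSO/90% saline) and PO 10 mg/kg (1% CMC/0.5% Tween 80). Serial tail-vein plasma was taken up to 24 h (IV) or 72 h (PO) and analysed by LC/MS/MS (9 ng/mL to 20 µg/mL). Parameters were calculated non-compartmentally.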

Malme-3M [7] = test: Inhibition of basal ERK phosphorylation in Malme-3M cells; type: functional, Homo sapiens
[8] = molecular target: Dual specificity mitogen-activated protein kinase kinase 1 (Homo sapiens, UniProt Q02750); test: Inhibitory activity against MEK1
Dual specificity mitogen-activated protein kinase kinase 1, sequence (Q02750 whole entry): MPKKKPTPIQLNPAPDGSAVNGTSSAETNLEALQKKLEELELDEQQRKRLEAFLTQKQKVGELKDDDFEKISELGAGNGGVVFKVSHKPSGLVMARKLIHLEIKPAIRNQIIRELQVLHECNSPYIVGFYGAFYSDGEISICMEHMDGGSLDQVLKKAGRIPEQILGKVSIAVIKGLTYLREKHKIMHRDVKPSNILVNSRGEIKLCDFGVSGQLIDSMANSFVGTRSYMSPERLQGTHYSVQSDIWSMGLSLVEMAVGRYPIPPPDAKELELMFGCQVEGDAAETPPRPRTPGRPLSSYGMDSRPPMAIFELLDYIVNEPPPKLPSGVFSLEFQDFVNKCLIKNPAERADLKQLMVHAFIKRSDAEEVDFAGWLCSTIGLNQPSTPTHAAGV

Tyrosine-protein kinase Lck (Homo sapiens), sequence (P06239 2-509 limits assumed): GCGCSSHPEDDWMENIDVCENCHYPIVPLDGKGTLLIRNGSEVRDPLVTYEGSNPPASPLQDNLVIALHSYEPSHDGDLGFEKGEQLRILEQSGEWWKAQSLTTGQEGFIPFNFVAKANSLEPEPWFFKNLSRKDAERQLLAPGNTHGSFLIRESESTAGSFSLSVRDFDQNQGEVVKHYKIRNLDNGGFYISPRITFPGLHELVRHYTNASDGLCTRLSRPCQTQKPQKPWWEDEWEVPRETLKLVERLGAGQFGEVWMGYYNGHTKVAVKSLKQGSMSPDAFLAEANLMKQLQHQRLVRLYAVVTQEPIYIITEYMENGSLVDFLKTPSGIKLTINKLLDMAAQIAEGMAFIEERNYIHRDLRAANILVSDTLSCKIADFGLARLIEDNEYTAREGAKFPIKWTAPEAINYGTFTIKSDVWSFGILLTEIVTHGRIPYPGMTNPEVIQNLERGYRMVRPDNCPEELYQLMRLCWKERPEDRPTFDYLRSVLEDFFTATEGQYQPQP
Ribosomal protein S6 kinase alpha-5 (Homo sapiens), sequence (O75582 whole entry, looked up): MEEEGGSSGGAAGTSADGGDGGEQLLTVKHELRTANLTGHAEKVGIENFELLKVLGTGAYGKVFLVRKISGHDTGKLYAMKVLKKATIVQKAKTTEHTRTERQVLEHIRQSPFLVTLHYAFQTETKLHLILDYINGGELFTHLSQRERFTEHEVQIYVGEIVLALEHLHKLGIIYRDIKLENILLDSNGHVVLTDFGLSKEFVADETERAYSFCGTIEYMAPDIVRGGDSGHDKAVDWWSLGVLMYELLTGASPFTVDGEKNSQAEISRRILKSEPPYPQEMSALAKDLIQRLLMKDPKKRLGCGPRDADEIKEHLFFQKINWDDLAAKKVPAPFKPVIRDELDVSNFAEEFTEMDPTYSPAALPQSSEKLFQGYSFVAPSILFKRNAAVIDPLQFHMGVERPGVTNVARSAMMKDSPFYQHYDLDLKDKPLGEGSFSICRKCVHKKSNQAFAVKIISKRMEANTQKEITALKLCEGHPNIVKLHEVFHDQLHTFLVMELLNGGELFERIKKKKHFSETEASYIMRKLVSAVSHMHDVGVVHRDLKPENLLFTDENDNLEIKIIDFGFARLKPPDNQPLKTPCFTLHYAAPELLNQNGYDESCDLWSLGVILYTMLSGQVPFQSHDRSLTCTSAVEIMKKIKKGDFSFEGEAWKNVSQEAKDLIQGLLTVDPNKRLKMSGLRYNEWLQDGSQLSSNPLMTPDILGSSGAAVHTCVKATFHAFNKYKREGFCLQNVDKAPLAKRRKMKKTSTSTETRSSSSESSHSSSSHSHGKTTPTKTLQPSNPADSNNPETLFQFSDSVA

CCONC(=O)c1cn(C)c(=O)c(C)c1Nc1ccc(Br)cc1F
Activity (Malme-3M [1]): 118 nM | inhibition [2]: 9% | half-life [3]: 4.7 h | AUC (Rattus norvegicus): 8900 ng·h/mL | inhibition [4]: 5% | inhibition in vivo at 10 mg/kg (HT-29): > 80% | inhibition [5]: 8% | clearance [6]: 1.9 mL/min/kg | Activity (Malme-3M [7]): 10.6 nM

Cc1c(Nc2ccc(Br)cc2F)c(C(=O)NOCCO)cn(C)c1=O
Activity (Malme-3M [1]): 11 nM | inhibition [2]: 13% | half-life [3]: 3 h | AUC (Rattus norvegicus): 2260 ng·h/mL | IC50 [8]: 0.018 µM | inhibition [4]: 2% | inhibition in vivo at 10 mg/kg (HT-29): > 80% | inhibition [5]: 11% | clearance [6]: 8 mL/min/kg | Activity (Malme-3M [7]): 2 nM

CONC(=O)c1cn(C)c(=O)c(C)c1Nc1ccc(Br)cc1F
Activity (Malme-3M [1]): 265 nM | inhibition [2]: -1% | half-life [3]: 4.7 h | AUC (Rattus norvegicus): 11500 ng·h/mL | IC50 [8]: 0.105 µM | inhibition [4]: 6% | inhibition in vivo at 10 mg/kg (HT-29): > 80% | inhibition [5]: -3% | clearance [6]: 1.5 mL/min/kg | Activity (Malme-3M [7]): 39 nM
